One assay concerns Capan-2. The experiment in a line: Antiproliferative activity against human Capan2 cells assessed as cell viability at 50 uM after 48 hrs by MTT assay. It is filed as functional. The conditions noted are these: Capan-2, 48 h, read-out: Activity. Summed up:
(§1)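 Cells exposed to 50 µM compound (fresh medium) for 48 h at 37 °C, 5% CO2; untreated control. Viable cells counted by MTT colorimetric assay. Documented for MiaPaCa-2: DMEM + 10% FBS, 15,000 cells/well, overnight attachment before treatment.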
Background: Tetrazolium dyes change colour on reduction, which living cells bring about.

Assay [1] deals with MIA PaCa-2. The experiment in a line: Antiproliferative activity against human MIAPaCa2 cells assessed as cell viability at 50 uM after 48 hrs by MTT assay. It counts as functional. The conditions noted are these: MIA PaCa-2, 48 h, read-out: Activity. Summed up:
as §1

The next assay relates to PC-3. In words: Antiproliferative activity against human PC3 cells assessed as cell viability at 50 uM after 48 hrs by MTT assay. As to conditions: PC-3, 48 h, read-out: Activity. It counts as functional. Summed up: as §1
Assay [2] deals with MIA PaCa-2. The experiment in a line: Induction of apoptosis in human MIAPaCa2 cells assessed as increase in sub-G1/G0 cell fraction at 50 uM after 48 hrs using propidium iodide staining by FACS analysis. It counts as functional, cell-based. Summed up: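 MiaPaCa-2 cells plated at 10^6 per dish, grown overnight, then given fresh medium with 50 µM compound for 48 h; untreated negative control. Cells trypsinized, PBS-washed, fixed overnight in cold 70% ethanol at 4 °C, RNase-treated, propidium iodide stained, and sub-G1/G0 fraction read by flow cytometry. Triplicate samples.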

Assay [3] concerns MIA PaCa-2. In words: Induction of apoptosis in human MIAPaCa2 cells assessed as increase in caspase 3/7 activation at 50 uM after 24 hrs by luminescence assay. It counts as functional, cell-based. Summed up:
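MiaPaCa-2 cells plated at 15,000 cells/well and treated 24 h later with 50 µM compound for 24 h. Caspase-Glo 3/7 reagent added; DEVD-containing luminogenic substrate cleavage read as luminescence after 1 h at room temperature. Untreated cells as control.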

Assay [4] has as its system MIA PaCa-2. The experiment in a line: Antiproliferative activity against human MIAPaCa2 cells assessed as cell viability after 48 hrs by MTT assay. It counts as functional, cell-based. The essentials:
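MiaPaCa-2 cells in DMEM + 10% FBS, plated at 15,000 cells/well and attached overnight. Medium then replaced with fresh medium holding compound over a dose range; 37 °C, 5% CO2, 48 h. Viable cells determined by MTT colorimetric assay relative to untreated control.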

Structures are written as SMILES. Calls of active or inactive are those of the source. The rule behind the calls is not given here.

As for `COC(=O)c1nc(Nc2cccc(C)c2)nn1[C@@H]1O[C@H](COC(C)=O)[C@@H](OC(C)=O)[C@H]1OC(C)=O`, the viability at 50 µM with Capan-2 is 84.9%; in the assay with MIA PaCa-2 [1], 99.9%; with PC-3, 94.2%.
For the molecule `COC(=O)c1nc(Nc2ccc(C)cc2)nn1[C@@H]1O[C@H](COC(C)=O)[C@@H](OC(C)=O)[C@H]1OC(C)=O`, the viability at 50 µM in the assay with Capan-2 was found to be 47.1%; in the assay with MIA PaCa-2 [1] it was 58.6%; in the assay with PC-3 it was 68.6%. The outcome in the assay on MIA PaCa-2 [2] and in the assay on MIA PaCa-2 [3] was Active. In addition, in the assay on MIA PaCa-2 [4], the Activity result is “Dose-dependent effect”.
Consider `NC(=O)c1nc(Nc2ccc(Cl)cc2)nn1[C@@H]1O[C@H](CO)[C@@H](O)[C@H]1O`, for which the viability at 50 µM with Capan-2 amounted to 72.8%; with MIA PaCa-2 [1] it was 95.9%; in the assay with PC-3 it was 70.2%.
The like results for `COC(=O)c1nc(Nc2ccc(C(F)(F)F)cc2)nn1[C@@H]1O[C@H](COC(C)=O)[C@@H](OC(C)=O)[C@H]1OC(C)=O` were, in that order, 64.4%, 98.6% and 88.4%.
As for `NC(=O)c1nc(Nc2cccc(Cl)c2)nn1[C@@H]1O[C@H](CO)[C@@H](O)[C@H]1O`, the viability at 50 µM in the assay on Capan-2 is 66.2%; in the assay on MIA PaCa-2 [1], 88.7%; in the assay on PC-3, 77.4%.
On the same counts, the results for `COC(=O)c1nc(Nc2ccc(SC)cc2)nn1[C@@H]1O[C@H](COC(C)=O)[C@@H](OC(C)=O)[C@H]1OC(C)=O` are 88.1%, 85.4% and 106%.
`NC(=O)c1nc(Nc2ccc(F)cc2)nn1[C@@H]1O[C@H](CO)[C@@H](O)[C@H]1O`: the viability at 50 µM with Capan-2 came to 62.9%; in the assay on MIA PaCa-2 [1] it was 68.1%; in the assay with PC-3, 67%.
On the same counts, the results for `COC(=O)c1nc(Nc2ccccc2)nn1[C@@H]1O[C@H](COC(C)=O)[C@@H](OC(C)=O)[C@H]1OC(C)=O` are 96.2%, 138% and 91%.
The like results for `CCCc1ccc(Nc2nc(C(=O)OC)n([C@@H]3O[C@H](COC(C)=O)[C@@H](OC(C)=O)[C@H]3OC(C)=O)n2)cc1` were, in that order, 95.9%, 103% and 90.2%.
The like results for `CSc1ccc(Nc2nc(C(N)=O)n([C@@H]3O[C@H](CO)[C@@H](O)[C@H]3O)n2)cc1` were, in that order, 71.1%, 98.6% and 92.1%.
As for `NC(=O)c1nc(Nc2ccccc2)nn1[C@@H]1O[C@H](CO)[C@@H](O)[C@H]1O`, the viability at 50 µM with Capan-2 stood at 46.6%; in the assay with MIA PaCa-2 [1], 68%; in the assay on PC-3, 73.9%.
For the molecule `Cc1ccc(Nc2nc(C(N)=O)n([C@@H]3O[C@H](CO)[C@@H](O)[C@H]3O)n2)cc1`, the viability at 50 µM with Capan-2 turned out to be 63.9%; with MIA PaCa-2 [1] it was 85.6%; in the assay on PC-3, 108%.
For `Nc1ccn([C@@H]2O[C@H](CO)[C@@H](O)C2(F)F)c(=O)n1` [GEMCITABINE], the viability at 50 µM in the assay with Capan-2 is 32.7%; in the assay on MIA PaCa-2 [1], 70.4%.
Regarding `CC(=O)O[C@H]1C(=O)[C@@]2(C)[C@H]([C@H](OC(=O)c3ccccc3)[C@]3(O)C[C@H](OC(=O)[C@H](O)[C@@H](NC(=O)c4ccccc4)c4ccccc4)C(C)=C1C3(C)C)[C@]1(OC(C)=O)CO[C@@H]1C[C@@H]2O` [PACLITAXEL], the viability at 50 µM in the assay on PC-3 is 41.3%.
For `CCCc1ccc(Nc2nc(C(N)=O)n([C@@H]3O[C@H](CO)[C@@H](O)[C@H]3O)n2)cc1`, the viability at 50 µM was 71.5% in the assay on Capan-2, 103% in the assay on MIA PaCa-2 [1] and 90.3% in the assay with PC-3.
On the same counts, the results for `Cc1cccc(Nc2nc(C(N)=O)n([C@@H]3O[C@H](CO)[C@@H](O)[C@H]3O)n2)c1` are 76.3%, 100% and 96.2%.
On the same counts, the results for `COc1ccc(Nc2nc(C(N)=O)n([C@@H]3O[C@H](CO)[C@@H](O)[C@H]3O)n2)cc1` are 126%, 126% and 102%.
On the same counts, the results for `COC(=O)c1nc(Nc2ccc(OC)cc2)nn1[C@@H]1O[C@H](COC(C)=O)[C@@H](OC(C)=O)[C@H]1OC(C)=O` are 72%, 96.4% and 85.6%.
As for `COC(=O)c1nc(Nc2ccc(F)cc2)nn1[C@@H]1O[C@H](COC(C)=O)[C@@H](OC(C)=O)[C@H]1OC(C)=O`, the viability at 50 µM in the assay on Capan-2 turned out to be 79.8%; in the assay with MIA PaCa-2 [1], 80.2%; in the assay on PC-3 it was 84.7%.
On the same counts, the results for `CCc1ccc(Nc2nc(C(=O)OC)n([C@@H]3O[C@H](COC(C)=O)[C@@H](OC(C)=O)[C@H]3OC(C)=O)n2)cc1` are 90%, 99% and 96.1%.
On the same counts, the results for `CCc1ccc(Nc2nc(C(N)=O)n([C@@H]3O[C@H](CO)[C@@H](O)[C@H]3O)n2)cc1` are 66%, 99.8% and 91.4%.
The like results for `NC(=O)c1nc(Nc2ccc(C(F)(F)F)cc2)nn1[C@@H]1O[C@H](CO)[C@@H](O)[C@H]1O` were, in that order, 122%, 100% and 89.4%.
`COC(=O)c1nc(Nc2cccc(Cl)c2)nn1[C@@H]1O[C@H](COC(C)=O)[C@@H](OC(C)=O)[C@H]1OC(C)=O`: the viability at 50 µM was 65.8% with Capan-2, 72.4% in the assay on MIA PaCa-2 [1] and 69.8% in the assay on PC-3.
In the case of `COC(=O)c1nc(Nc2ccc(Cl)cc2)nn1[C@@H]1O[C@H](COC(C)=O)[C@@H](OC(C)=O)[C@H]1OC(C)=O`, the values for the viability at 50 µM in the assay on Capan-2, in the assay on MIA PaCa-2 [1] and with PC-3 were 59.6%, 43.8% and 60.2%, respectively. In addition, the outcome in the assay on MIA PaCa-2 [2] and in the assay on MIA PaCa-2 [3] was Active. Further, the Activity result in the assay with MIA PaCa-2 [4] is “Dose-dependent effect”.
